Test results published in ChEMBL document CHEMBL5233277, “Oxidative Metabolism as a Modulator of Kratom's Biological Actions” (J Med Chem, 2021).
Active and inactive are the calls of the source. The rule behind the calls is not given here.

Key:
[1] = system: Mus musculus; experiment: Potency index, ratio of morphine ED50 to test compound ED50 for antinociceptive activity in po dosed C57BL/6J mouse model assessed as peak effect measured at 20 mins by radiant heat tail flick assay; assay type: functional
[2] = Drug concentration in C57BL/6J mouse plasma at 1 mg/kg, sc measured after 20 mins by LC-MS/MS analysis; assay type: ADME, organism-based
[3] = Toxicity in C57BL/6J mouse assessed as conditioned place preference at 1 mg/kg, sc; assay type: organism-based; details: in vivo
Method in brief: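 C57BL/6J mice (n = 18–24) were habituated to a two-compartment apparatus for 3 h per day over 2 days, then given a 20 min pre-conditioning baseline test. Conditioning used 20 min sessions with drug at 1 mg/kg/d sc or saline. On test day mice explored freely for 20 min, and a difference score was calculated.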

[4] = system: Mus musculus; experiment: Potency index, ratio of morphine ED50 to test compound ED50 for antinociceptive activity in po dosed 129Sv6 mouse model assessed as peak effect measured at 15 mins by radiant heat tail flick assay; assay type: functional; details: 0.25 h
[5] = Drug concentration in C57BL/6J mouse brain at 1 mg/kg, sc measured after 20 mins by LC-MS/MS analysis; assay type: ADME, organism-based; details: read-out: Ct
[6] = Toxicity in C57BL/6J mouse assessed as hyperlocomotion at 1 mg/kg, sc measured after 20 mins; assay type: organism-based; details: in vivo
[7] = system: Mus musculus; experiment: Antinociceptive activity in po dosed C57BL/6J mouse model assessed as peak effect measured at 20 mins by radiant heat tail flick assay; assay type: functional
[8] = target: Mu-type opioid receptor (Mus musculus) (UniProt P42866); experiment: Potency index, ratio of mitragynine EC50 to test compound EC50 for agonist activity at mouse MOR expressed in CHO cell membranes assessed as stimulation of [35S]-GTPgammaS binding incubated for 60 mins by scintillation spectroscopy analysis; details: Membrane
Sequence of Mu-type opioid receptor (Mus musculus) (P42866 whole entry): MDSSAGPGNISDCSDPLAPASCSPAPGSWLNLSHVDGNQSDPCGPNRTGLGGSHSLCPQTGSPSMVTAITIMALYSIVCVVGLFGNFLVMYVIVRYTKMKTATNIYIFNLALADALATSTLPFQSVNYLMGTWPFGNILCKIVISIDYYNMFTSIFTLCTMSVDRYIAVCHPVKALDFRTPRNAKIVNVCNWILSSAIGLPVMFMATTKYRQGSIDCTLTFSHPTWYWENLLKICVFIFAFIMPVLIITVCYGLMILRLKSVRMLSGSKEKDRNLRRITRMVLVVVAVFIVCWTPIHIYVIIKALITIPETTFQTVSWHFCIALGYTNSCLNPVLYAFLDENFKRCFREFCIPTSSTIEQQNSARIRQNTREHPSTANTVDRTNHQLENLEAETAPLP

[9] = target: Mu-type opioid receptor (Mus musculus) (UniProt P42866); experiment: Potency index, ratio of mitragynine Ki to test compound Ki for displacement of [125]IBNtxA from mouse MOR stably expressed in CHO cell membranes incubated for 90 mins; details: Membrane
[10] = system: Mus musculus; experiment: Antinociceptive activity in sc dosed 129Sv6 mouse model assessed as peak effect measured at 15 mins by radiant heat tail flick assay; assay type: functional; details: 129Sv6, 0.25 h
[11] = target: T1, Kappa-type opioid receptor (Mus musculus, UniProt P33534); experiment: Displacement of [125]IBNtxA from mouse KOR stably expressed in CHO cell membranes incubated for 90 mins; design: species or system Membrane
T1 sequence (P33534 whole entry): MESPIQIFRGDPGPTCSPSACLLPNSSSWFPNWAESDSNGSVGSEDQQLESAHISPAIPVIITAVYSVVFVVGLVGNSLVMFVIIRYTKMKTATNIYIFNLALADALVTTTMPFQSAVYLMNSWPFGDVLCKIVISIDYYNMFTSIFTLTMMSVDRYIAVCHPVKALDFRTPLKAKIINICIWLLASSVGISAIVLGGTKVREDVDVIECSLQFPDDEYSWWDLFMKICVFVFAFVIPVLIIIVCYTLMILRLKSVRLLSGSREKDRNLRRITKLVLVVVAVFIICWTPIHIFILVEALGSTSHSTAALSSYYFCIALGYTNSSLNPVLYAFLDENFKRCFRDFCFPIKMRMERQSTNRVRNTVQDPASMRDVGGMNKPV
Method in brief: (§1)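 MOR: 50 mM potassium phosphate with 5 mM MgSO4, 20 μg/mL protein. KOR and DOR: 50 mM potassium phosphate pH 7.0, 40 μg/mL protein. 25 °C, 90 min; glass-fiber filtration; levallorphan 8 μM defines nonspecific binding. Ki from IC50; at least three replicates.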

[12] = target: Kappa-type opioid receptor (Mus musculus) (UniProt P33534); experiment: Agonist activity at mouse KOR expressed in CHO cell membranes assessed as stimulation of [35S]-GTPgammaS binding by measuring maximal efficacy incubated for 60 mins by scintillation spectroscopy analysis relative to U50,488H; details: Membrane, filed as agonist
Sequence of Kappa-type opioid receptor (Mus musculus) (P33534 whole entry): as above
Method in brief: (§2)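 CHO cell membranes stably expressing cloned mouse opioid receptors; agonist-stimulated [35S]GTPγS binding. […] Three independent experiments, each in triplicate.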

[13] = target: T2, Mu-type opioid receptor (Mus musculus, UniProt P42866); experiment: Displacement of [125]IBNtxA from mouse MOR stably expressed in CHO cell membranes incubated for 90 mins; design: species or system Membrane; method in brief: as §1
T2 sequence (P42866 whole entry): as the sequence (P42866 whole entry) above

[14] = target: Mu-type opioid receptor (Mus musculus) (UniProt P42866); experiment: Agonist activity at mouse MOR expressed in CHO cell membranes assessed as stimulation of [35S]-GTPgammaS binding by measuring maximal efficacy incubated for 60 mins by scintillation spectroscopy analysis relative DAMGO; details: Membrane, filed as agonist; method in brief: as §2
[15] = target: Delta-type opioid receptor (Mus musculus) (UniProt P32300); experiment: (§3) Antagonist activity at mouse DOR expressed in CHO cell membranes assessed as inhibition of DPDPE induced [35S]-GTPgammaS binding incubated for 60 mins by scintillation spectroscopy analysis; details: Membrane
Sequence of Delta-type opioid receptor (Mus musculus) (P32300 whole entry): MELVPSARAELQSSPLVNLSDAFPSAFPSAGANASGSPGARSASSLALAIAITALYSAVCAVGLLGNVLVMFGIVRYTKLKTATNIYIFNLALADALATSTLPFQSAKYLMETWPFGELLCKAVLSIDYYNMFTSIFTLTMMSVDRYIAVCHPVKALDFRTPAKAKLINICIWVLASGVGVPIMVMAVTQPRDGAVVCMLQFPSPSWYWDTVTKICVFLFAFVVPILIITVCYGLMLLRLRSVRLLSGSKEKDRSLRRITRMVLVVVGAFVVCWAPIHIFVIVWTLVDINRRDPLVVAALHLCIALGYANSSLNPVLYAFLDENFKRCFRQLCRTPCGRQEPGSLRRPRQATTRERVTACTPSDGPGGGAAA

[16] = target: T3, Delta-type opioid receptor (Mus musculus, UniProt P32300); experiment: Displacement of [125]IBNtxA from mouse DOR stably expressed in CHO cell membranes incubated for 90 mins; design: species or system Membrane; method in brief: as §1
T3 sequence (P32300 whole entry): as above

[17] = target: T1, Kappa-type opioid receptor; experiment: (§4) Agonist activity at mouse KOR expressed in CHO cell membranes assessed as stimulation of [35S]-GTPgammaS binding incubated for 60 mins by scintillation spectroscopy analysis; design: species or system Membrane
Method in brief: (§5)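 CHO cell membranes stably expressing cloned mouse opioid receptors; agonist-stimulated [35S]GTPγS binding. Three independent experiments, each in triplicate.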

[18] = target: T3, Delta-type opioid receptor; experiment: as §3; design: species or system Membrane
[19] = target: T2, Mu-type opioid receptor; experiment: Agonist activity at mouse MOR expressed in CHO cell membranes assessed as stimulation of [35S]-GTPgammaS binding incubated for 60 mins by scintillation spectroscopy analysis; design: species or system Membrane; method in brief: as §5
[20] = Toxicity in sc dosed C57BL/6J mouse assessed as lethality at 50 mg/kg, sc; assay type: organism-based; details: in vivo, read-out: Activity
Method in brief: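 Opioid-naïve C57BL/6J mice (n = 4) were given a single 50 mg/kg subcutaneous dose in DMSO/solutol/saline (1:1:8) and observed for lethality, reported as percent of animals dying.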

[21] = Toxicity in 129Sv6 mouse assessed as fatality at 10 ug, IT; details: in vivo, other, dose 10 µg
[22] = Drug concentration in C57BL/6J mouse plasma at 30 mg/kg, po measured after 24 hrs by LC-MS/MS analysis; assay type: ADME, organism-based; details: in vivo, BLD = below limit of detection
[23] = Toxicity in CD1 mouse assessed as fatality at 10 ug, IT; details: in vivo, other, dose 10 µg
[24] = Toxicity in MOR knock out C57BL/6J mouse at 50 mg/kg, sc in presence of naltrindole; assay type: organism-based; details: in vivo
[25] = Toxicity in C57BL/6J mouse at 50 mg/kg, sc in presence of naltrindole; assay type: organism-based; details: in vivo
[26] = Toxicity in MOR knock out C57BL/6J mouse at 50 mg/kg, sc in presence of norbinaltorphimine; assay type: organism-based; details: in vivo
[27] = Toxicity in sc dosed CD1 mouse assessed as lethality; assay type: organism-based; details: in vivo
Method in brief: (§6)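 Groups of mice (n = 6 per dose) received graded subcutaneous doses in DMSO/solutol/saline (1:1:8) and were scored for lethality. […] Strains were 129Sv6 for line 3 and CD1 for […], both purchased from Jackson Laboratories.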

[28] = organism: Mus musculus; experiment: Antinociceptive activity in mouse; assay type: functional, organism-based
[29] = Toxicity in C57BL/6J mouse at 50 mg/kg, sc in presence of norbinaltorphimine; assay type: organism-based; details: in vivo
[30] = Toxicity in sc dosed 129Sv6 mouse assessed as lethality; assay type: organism-based; details: in vivo; method in brief: as §6
[31] = Drug concentration in C57BL/6J mouse brain at 30 mg/kg, po measured after 24 hrs by LC-MS/MS analysis; assay type: ADME, organism-based; details: in vivo, BLD = below limit of detection
[32] = target: Kappa-type opioid receptor (Mus musculus) (UniProt P33534); experiment: as §4; details: Membrane; method in brief: as §5
[33] = target: Mu-type opioid receptor (Mus musculus) (UniProt P42866); experiment: Partial agonist activity at mouse MOR expressed in CHO cell membranes assessed as stimulation of [35S]-GTPgammaS binding by measuring maximal efficacy incubated for 60 mins by scintillation spectroscopy analysis relative DAMGO; details: Membrane, filed as partial agonist
Method in brief: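 Membranes from CHO cells stably expressing mouse MOR were used in an agonist-stimulated [35S]GTPγS binding assay. […] Data are from three independent experiments, each run in triplicate.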

[34] = organism: Mus musculus; experiment: animal or person; details: 129Sv6, 0.5 h
[35] = organism: Mus musculus; experiment: animal or person; details: C57BL/6J, po, 0.5 h
[36] = organism: Mus musculus; experiment: animal or person; details: 129Sv6, po, 1 h

Structure (SMILES) | ED50 [10] | Ki [11] | Emax [12] | Ki [13] | Emax [14] | Ki [16] | EC50 [17] | EC50 [19] | further results
CC[C@@H]1CN2CC[C@@]3(O)C(=Nc4cccc(OC)c43)[C@@H]2C[C@@H]1/C(=C\OC)C(=O)OC | 0.2 mg/kg |  |  |  |  |  |  |  | Ratio ED50 [1]: 3; concentration at 20 min [2]: 270 nM; Activity [3]: Toxic; Ratio ED50 [4]: 3; concentration at 20 min [5]: 450 nM; Activity [6]: Non-Toxic; ED50 [7]: 0.3 mg/kg; Ratio EC50 [8]: 4; Ratio Ki [9]: 6
CC[C@@H]1CN2CCc3c([nH]c4cccc(O)c34)[C@@H]2C[C@@H]1/C(=C\OC)C(=O)OC | > 100 mg/kg | 1180 nM | 87% | 216 nM | 62% | 1880 nM | 858 nM |  | inhibition [15]: inactive
C=C[C@H]1CN2CCc3c([nH]c4cccc(OC)c34)[C@@H]2C[C@@H]1/C(=C\OC)C(=O)OC | > 100 mg/kg | 883 nM | 57% | 666 nM | 54% | 3390 nM | 3590 nM | 9380 nM | IC50 [18]: > 10000 nM
CC[C@@H]1C[N+]2=C(C[C@@H]1/C(=C\OC)C(=O)OC)c1[nH]c3cccc(OC)c3c1CC2 | > 100 mg/kg | 125 nM | 64% | 34.1 nM |  | 49.1 nM | 166 nM | 67.5 nM | mortality [20]: 100%; Activity [21]: Toxic; Cp [22]: Bld; Activity [23]: Toxic; Activity [24]: Toxic; Activity [25]: Toxic; Activity [26]: Toxic; IC50 [18]: 1100 nM; LD50 [27]: 74 mg/kg; Activity [28]: inactive; Activity [29]: Toxic; LD50 [30]: 48.4 mg/kg; Ct [31]: Bld
CC[C@@H]1C[N+]2([O-])CCc3c([nH]c4cccc(OC)c34)[C@@H]2C[C@@H]1/C(=C\OC)C(=O)OC (stereo not given in full) |  | 7180 nM |  | 6900 nM |  | 4140 nM |  |  | 
CC[C@H]1CN2CCc3c([nH]c4cccc(OC)c34)[C@@H]2C[C@@H]1/C(=C\OC)C(=O)OC |  |  |  |  | 43% |  |  |  | Activity [32]: inactive
CC[C@@H]1CN2CCc3c([nH]c4cccc(O[C@@H]5O[C@H](C(=O)O)[C@@H](O)[C@H](O)[C@H]5O)c34)[C@@H]2C[C@@H]1/C(=C\OC)C(=O)OC | > 30 mg/kg | 1270 nM | 98% | 1670 nM | 102% | 3240 nM | 1140 nM | 5780 nM | inhibition [15]: inactive
CC[C@@H]1CN2CCc3c([nH]c4cccc(OC)c34)[C@H]2C[C@@H]1/C(=C\OC)C(=O)OC | > 100 mg/kg |  | 58% |  |  |  |  |  | Emax [33]: 45%
CN1CC[C@]23c4c5ccc(O)c4O[C@H]2[C@@H](O)C=C[C@H]3[C@H]1C5 [MORPHINE] | 0.68 mg/kg |  |  |  |  |  |  |  | ED50 [34]: 0.7 mg/kg; ED50 [35]: 4.73 mg/kg; ED50 [36]: 3.3 mg/kg
CO/C=C(/C(=O)OC)[C@@H]1CCN2CC[C@]3(Nc4cccc(OC)c4C3=O)[C@@H]2C1 | 0.3 mg/kg |  |  |  |  |  |  |  | Ratio ED50 [1]: 2; concentration at 20 min [2]: 410 nM; Ratio ED50 [4]: 2; concentration at 20 min [5]: 70 nM; Activity [6]: Non-Toxic; ED50 [7]: 0.26 mg/kg
